From PubChem
iPSC survival up – enhancers of single-cell hiPSC survival, primary screen, ATPlite luminescence; 100% = ROCK inhibitor wells, 0% = DMSO; survival enhancement, % at 20 µM; actives 0.044% (n = 360,000); in the data active means survival enhancement above about 18%;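 further: cells exposed to compounds for 16 hours before the ATP read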
NR3A LBD binder – binders of NR3A ligand-binding domain, primary screen, biophysical, differential scanning fluorimetry, uHTS; Glutamate receptor ionotropic, NMDA 3A (GRIN3A) ligand-binding domain; NR3A LBD differential scanning fluorimetry, Tm shift; 0% = protein alone, 100% = glycine-bound protein; Tm shift relative to glycine control, % at 25 µM; actives 2.5% (n = 340,000); AID 1259313, 2017;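 active means melting temperature shift of at least 10% of the positive control shift, at one fixed dose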
SENP1 inh – human SENP1 catalytic domain inhibitors, primary screen, biochemical, FRET, uHTS. recombinant SENP1 catalytic domain, CyPet-SUMO1-YPet FRET cleavage. inhibition, % at 10 µM. actives 0.21% (n = 360,000);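 active means inhibition at least 30% at 10 µM, raw YFP signal under a set limit, fluorescence ratio 0.5 to 1.5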
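Test system: recombinant human SENP1 catalytic domain, His6-tagged / Medium: pH 8 Tris buffer with EDTA, NaCl, BME, BSA, NP40, catalase / Also added: SUMO1 FRET substrate flanked by Cypet and Ypet, 25 nM / Times: 50 min reaction at room temperature / Signal: FRET, CFP and YFP emission / Control set: no-enzyme low control and enzyme-plus-DMSO high control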
Arrestin-AP2 inh – inhibitors of beta-arrestin/AP2 binding, primary screen, biochemical, GPCR trafficking, flow cytometry. beta-arrestin 1 C-terminal peptide binding to AP2 beta2-adaptin appendage (human). FITC-arrestin peptide / GST-AP2 beads; AP2 beta2 appendage carries R879A mutation. inhibition, % at 10 µM. actives 0.31% (n = 340,000);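 active means inhibition above a set limit, near 3 SD of compounds lacking own fluorescence, cut at about 54% in these data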
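System: GST-AP2 R879A glutathione beads | Also added: FITC-arrestin peptide, 50 nM | Times: 12 min plus 1 h, RT | Signal: Bead flow cytometry, FITC channel | Buffer or medium: PBS with 0.05% Tween 20 and 0.1% BSA | Read-out basis: Percent drop in bead-associated FITC signal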
FAS TE block – FAS thioesterase domain inhibitors, primary screen, biochemical, fluorescence intensity, uHTS; inhibition, % at 15 µM; actives 0.67% (n = 360,000); recombinant FAS-TE, OMFH fluorogenic substrate, fluorescence endpoint; Fatty acid synthase (Homo sapiens), P49327; AID 602261, 2012;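 active means compounds whose normalised, plate-corrected inhibition of enzyme fluorescence in the single-dose primary screen is 50% or more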
H9c2 protect – cardioprotection against H2O2-induced cell death, primary screen, uHTS, H9c2 cells, ATPLite luminescence; H9c2 cardiomyocytes, H2O2 injury protection, 2 h; protection from H2O2 cell death, % at 20 µM; actives 0.63% (n = 360,000); AID 588492, 2011;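 active means compounds giving at least 50% protection of heart cells from peroxide-induced death in the single-dose screen, raw or plate-pattern-corrected value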
SENP1 conf – human SENP1 catalytic domain inhibitors, confirmation, biochemical, FRET endpoint, single concentration; shares compounds with SENP1 inh; recombinant SENP1, CyPet-SUMO1-YPet FRET cleavage; inhibition, % at 10 µM; actives 34% (n = 520); in the data active means inhibition mostly above about 35%, no sharp cut-off; inactive means mostly below about 32%
SENP1 kinetic – human SENP1 catalytic domain inhibitors, confirmation, biochemical, kinetic FRET, single concentration; actives 26% (n = 520); inhibition, % at 10 µM; recombinant SENP1, CyPet-SUMO1-YPet FRET kinetic cleavage; shares compounds with SENP1 inh; AID 651690, 2012; in the data active means inhibition mostly above about 32%, no sharp cut-off; inactive means mostly below about 29%
Large screens that a line does not name were inactive (follow-up assays come after a bar, where shown). Only some compounds are listed: those with a hit (about 4% of all), similar ones and a draw of the others.

COc1ccc2c(-c3ccccc3)cc(SCC(N)=O)nc2c1	SENP1 inh 29.9 | SENP1 conf inactive | SENP1 kinetic inactive
O=C1C=C(Nc2ccc(Cl)cc2)C(=O)N1c1ccc(Cl)cc1	SENP1 inh 34 | SENP1 conf 38 | SENP1 kinetic 37
N#CCC(=O)Nc1ccc(C(=O)OCC(=O)C23CC4CC(CC(C4)C2)C3)cc1	none
N#C/C(=C\c1c[nH]c2ccccc12)C(N)=O	none
Nc1cc([N+](=O)[O-])ccc1Nc1ccccc1	SENP1 inh 56.0 | SENP1 conf 39.2 | SENP1 kinetic inactive
Cc1ccc(-n2cnc3sc(C)c(C)c3c2=O)cc1	SENP1 inh 37 | SENP1 conf inactive | SENP1 kinetic inactive
Cc1cc(C)c2c(c1)/C(=N\N=c1\sc3ccccc3n1C)C(=O)N2	SENP1 inh 37 | SENP1 conf inactive | SENP1 kinetic inactive
O=C1C=C(c2cccc(Cl)c2O)C[C@@H](c2ccc(Cl)cc2)C1	SENP1 inh 57.8 | SENP1 conf 98.6 | SENP1 kinetic 75.9
Clc1ccc(N2O[C@H]3C=C[C@@H]2C3)nc1	none (no result: NR3A LBD binder, Arrestin-AP2 inh)
O=C(O)c1ccc(-c2nc(-c3ccccc3)c(-c3cccs3)[nH]2)cc1	none
OC(c1ccccc1)C(NCc1ccccc1)c1ccccc1 (centres undefined)	none (no result: NR3A LBD binder, Arrestin-AP2 inh)
CC(=O)Oc1ccc(Cl)cc1/C=C/c1ccc2ccccc2n1	SENP1 inh 33.8 | SENP1 conf 37.9 | SENP1 kinetic inactive
COc1ccc2c(C)cc(SCC(=O)N3CCOCC3)nc2c1	SENP1 inh 67.5 | SENP1 conf 49.6 | SENP1 kinetic 36.2
O=C(NCc1ccccc1)C1C(=O)Nc2ccccc2C(=O)N1c1ccc2c(c1)OCCO2 (centres undefined)	none (no result: iPSC survival up, NR3A LBD binder, Arrestin-AP2 inh, FAS TE block, H9c2 protect)
CC[N+]1(C)[C@@H]2CC[C@H]1CC(OC(=O)[C@H]1CCC(C(=O)OC3C[C@H]4CC[C@@H](C3)[N+]4(C)CC)(c3ccccc3)c3ccccc31)C2 (some centres undefined)	none
O=C(NCCN1CCC(n2c(=O)[nH]c3ccccc32)CC1)c1c(F)cccc1F	none (no result: NR3A LBD binder, Arrestin-AP2 inh, H9c2 protect)
NNC(=O)c1cc(-c2ccc(N)cc2)nc2ccc(Br)cc12	NR3A LBD binder 18.1, SENP1 inh 49.1 | SENP1 conf inactive | SENP1 kinetic inactive
CN(C)CCNc1cccc2sc3ccc(O)cc3c(=O)c12	SENP1 inh 49 (no result: NR3A LBD binder, Arrestin-AP2 inh) | SENP1 conf 57 | SENP1 kinetic inactive
CCOC(=O)C1=CCC(c2ccccc2C)N(S(=O)(=O)c2ccc(C)cc2)C1 (centres undefined)	none (no result: NR3A LBD binder, Arrestin-AP2 inh)
O=[N+]([O-])c1ccc(Nc2ccccc2O)c([N+](=O)[O-])c1	SENP1 inh 49.9 (no result: NR3A LBD binder, Arrestin-AP2 inh) | SENP1 conf inactive | SENP1 kinetic inactive
COC(=O)[C@]12CCCCC=C1N(Cc1cccc3ccccc13)C(=O)[C@H](CC(=O)N1CCN(C(=O)C3CC3)CC1)C2	none (no result: NR3A LBD binder, Arrestin-AP2 inh, H9c2 protect)
NC(=O)CCC(C(=O)O)N1C(=O)c2ccc(O)cc2C1=O (centres undefined)	SENP1 inh 44.0 (no result: NR3A LBD binder) | SENP1 conf 36.8 | SENP1 kinetic inactive
COc1ccc(-c2nn(-c3ccccc3)cc2C(=O)O)cc1	none
COc1cc(Cn2c3ccc(NC(=S)NCc4ccc(C)cc4)cc3c(=O)n2C)ccc1F	none (no result: NR3A LBD binder, Arrestin-AP2 inh)
CC(C)C(=O)N1CCC2(CC1)Oc1ccc(F)cc1C(=O)C21CC(c2ccc(Cl)cc2)=NO1 (centres undefined)	none
Cc1ccccc1C[n+]1cccc2ccccc21	NR3A LBD binder 12.9, SENP1 inh 34.1 | SENP1 conf inactive | SENP1 kinetic inactive
O=C(Nc1cc(F)cc(F)c1)c1ccc(NCCc2ccccc2)c([N+](=O)[O-])c1	SENP1 inh 38 | SENP1 conf 36 | SENP1 kinetic 36
O=C(NCC(c1ccco1)N1CCN(c2ccccc2)CC1)C1CCCCC1 (centres undefined)	none (no result: NR3A LBD binder, Arrestin-AP2 inh)
Cc1ccc(OCC(=O)N/N=C\c2ccc(O)cc2)c([N+](=O)[O-])c1	none
Cc1cccc(C)c1N1C(=O)c2ccccc2NC(=O)C1C(=O)NCCOc1ccccc1 (centres undefined)	none (no result: iPSC survival up, NR3A LBD binder, Arrestin-AP2 inh, FAS TE block, H9c2 protect)
CCN(CC)c1nc2cc(C)ccc2cc1/C=C(\C#N)C(N)=O	SENP1 inh 78.9 | SENP1 conf 58.1 | SENP1 kinetic inactive
COc1ccc(O)c(C(=O)c2cc(C#N)c(=O)n(Cc3ccccc3)c2)c1	none
COc1cccc(-c2oc3c(c2-c2ccc(Br)nc2)C(O)CCC3)c1 (centres undefined)	none (no result: NR3A LBD binder, Arrestin-AP2 inh, H9c2 protect)
CCOc1ccccc1NC(=O)c1cc(C(=O)c2cc(OC)ccc2O)coc1=N	SENP1 inh 46 | SENP1 conf inactive | SENP1 kinetic inactive
Cc1nc2ccc([N+](=O)[O-])cc2[nH]1	none
CCN(CC)CCNc1ccc(CO)c2oc3ccccc3c(=O)c12	SENP1 inh 47 (no result: NR3A LBD binder, Arrestin-AP2 inh) | SENP1 conf 48 | SENP1 kinetic 40
COc1ccc(-c2c(O)c(C#N)c(-c3ccccc3)n(-c3ccc(OC)cc3)c2=O)cc1	SENP1 inh 78 | SENP1 conf inactive | SENP1 kinetic inactive
COC(=O)c1ccc(N/N=C/c2cc([N+](=O)[O-])cc(OC)c2O)cc1	NR3A LBD binder 29.9, SENP1 inh 48.6 | SENP1 conf inactive | SENP1 kinetic inactive
O=[N+]([O-])c1cc([N+](=O)[O-])c2oc(-c3ccccc3)c(Br)c2c1O	none
c1ccc(-c2noc(C3CCCCC3)n2)nc1	none
C=CCNc1nc(-c2ccc([N+](=O)[O-])cc2)cs1	SENP1 inh 50 | SENP1 conf inactive | SENP1 kinetic inactive
O=c1ccc(-c2ccc(S(=O)(=O)Nc3ccc(F)cc3)o2)n[nH]1	none
Cc1ccccc1NC(=O)c1c(C)[nH]c(=S)c(C#N)c1-c1ccc(Cl)cc1	SENP1 inh 50.2 | SENP1 conf inactive | SENP1 kinetic inactive
